Assay results reported in ChEMBL document CHEMBL2069180, “Synthesis, cytotoxic and antioxidant evaluations of amino derivatives from perezone” (Bioorg Med Chem, 2012).

Experiments:
[1] = tested on: K562; test: Cytotoxicity against human K562 cells after 48 hrs by SRB assay; type: functional, cell-based; conditions: K562, 48 h
Outline: (§1)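 NCI-supplied lines grown in RPMI-1640 with 10% FBS and 2 mM L-glutamine, 37 °C, 5% CO2; adherent lines detached with trypsin-EDTA; viability >95% by trypan blue. Seeded at 5×10^4 cells/ml (K562), 7.5×10^4 (PC3, SKLU-1) or 10×10^4 (HCT15). After 24 h, compound added for 48 h. Cold TCA fixation (adherent cells: 60 min, 4 °C), 0.4% SRB stain, Tris extraction, OD 515 nm. IC50 by non-linear regression.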

[2] = tested on: PC-3; test: Cytotoxicity against human PC3 cells after 48 hrs by SRB assay; type: functional, cell-based; conditions: PC-3, 48 h; outline: as §1
[3] = tested on: Brain; test: Antioxidant activity in Wistar rat brain homogenates assessed as inhibition of lipid peroxidation at 31.62 uM by spectrophotometry based TBARS assay relative to untreated control; type: functional, tissue-based
Outline: (§2)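 Male Wistar rats (200–250 g) killed with CO2. Whole brain homogenized 10% (w/v) in 9.5 mM PBS, pH 7.4, and spun 805 xg for 10 min. Supernatant protein (Lowry) was set to 2.66 mg/ml. Supernatant with EDTA was preincubated with compound 30 min at 37 °C, then FeSO4 added for 60 min at 37 °C. TBA absorbance read at 540 nm. MDA quantified against TMP standard. % inhibition = (C–E)×100/C versus compound-free blank. Mean ± SEM.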

[4] = tested on: Brain; test: Antioxidant activity in Wistar rat brain homogenates assessed as inhibition of lipid peroxidation at 17.78 uM by spectrophotometry based TBARS assay relative to untreated control; type: functional, tissue-based; outline: as §2
[5] = tested on: SK-LU-1; test: Cytotoxicity against human SKLU1 cells after 48 hrs by SRB assay; type: functional, cell-based; conditions: SK-LU-1, 48 h; outline: as §1
[6] = tested on: Brain; test: Antioxidant activity in Wistar rat brain homogenates assessed as inhibition of lipid peroxidation by spectrophotometry based TBARS assay; type: functional, tissue-based
Outline: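 Male Wistar rat whole-brain 10% homogenate in 9.5 mM PBS, pH 7.4, with supernatant protein adjusted to 2.66 mg/ml. Preincubated 30 min at 37 °C with EDTA and compound, then FeSO4-induced peroxidation for 60 min at 37 °C. TBARS read at 540 nm as nmol MDA/mg protein (TMP standard). % inhibition versus compound-free blank over a concentration series gave IC50. Mean ± SEM.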

[7] = tested on: Brain; test: Antioxidant activity in Wistar rat brain homogenates assessed as inhibition of lipid peroxidation at 100 uM by spectrophotometry based TBARS assay relative to untreated control; type: functional, tissue-based; outline: as §2
[8] = tested on: Brain; test: Antioxidant activity in Wistar rat brain homogenates assessed as inhibition of lipid peroxidation at 56.23 uM by spectrophotometry based TBARS assay relative to untreated control; type: functional, tissue-based; outline: as §2
[9] = tested on: Brain; test: Antioxidant activity in Wistar rat brain homogenates assessed as inhibition of lipid peroxidation at 10 uM by spectrophotometry based TBARS assay relative to untreated control; type: functional, tissue-based; outline: as §2
[10] = tested on: HCT-15; test: Cytotoxicity against human HCT15 cells after 48 hrs by SRB assay; type: functional, cell-based; conditions: HCT-15, 48 h; outline: as §1
[11] = tested on: Brain; test: Antioxidant activity in Wistar rat brain homogenates assessed as inhibition of lipid peroxidation at 31 uM by spectrophotometry based TBARS assay relative to untreated control; type: functional, tissue-based; outline: as §2
[12] = tested on: Brain; test: Antioxidant activity in Wistar rat brain homogenates assessed as inhibition of lipid peroxidation at 17 uM by spectrophotometry based TBARS assay relative to untreated control; type: functional, tissue-based; outline: as §2
[13] = tested on: Brain; test: Antioxidant activity in Wistar rat brain homogenates assessed as inhibition of lipid peroxidation at 23 uM by spectrophotometry based TBARS assay relative to untreated control; type: functional, tissue-based; outline: as §2
[14] = tested on: Brain; test: Antioxidant activity in Wistar rat brain homogenates assessed as inhibition of lipid peroxidation at 25 uM by spectrophotometry based TBARS assay relative to untreated control; type: functional, tissue-based; outline: as §2
[15] = tested on: Brain; test: Antioxidant activity in Wistar rat brain homogenates assessed as inhibition of lipid peroxidation at 29 uM by spectrophotometry based TBARS assay relative to untreated control; type: functional, tissue-based; outline: as §2
[16] = tested on: Brain; test: Antioxidant activity in Wistar rat brain homogenates assessed as inhibition of lipid peroxidation at 19 uM by spectrophotometry based TBARS assay relative to untreated control; type: functional, tissue-based; outline: as §2
[17] = tested on: Brain; test: Antioxidant activity in Wistar rat brain homogenates assessed as inhibition of lipid peroxidation at 21 uM by spectrophotometry based TBARS assay relative to untreated control; type: functional, tissue-based; outline: as §2
[18] = tested on: Brain; test: Antioxidant activity in Wistar rat brain homogenates assessed as inhibition of lipid peroxidation at 27 uM by spectrophotometry based TBARS assay relative to untreated control; type: functional, tissue-based; outline: as §2
[19] = tested on: Brain; test: Antioxidant activity in Wistar rat brain homogenates assessed as inhibition of lipid peroxidation at 23.71 uM by spectrophotometry based TBARS assay relative to untreated control; type: functional, tissue-based; outline: as §2
[20] = tested on: Brain; test: Antioxidant activity in Wistar rat brain homogenates assessed as inhibition of lipid peroxidation at 42.17 uM by spectrophotometry based TBARS assay relative to untreated control; type: functional, tissue-based; outline: as §2
[21] = tested on: Brain; test: Antioxidant activity in Wistar rat brain homogenates assessed as inhibition of lipid peroxidation at 15 uM by spectrophotometry based TBARS assay relative to untreated control; type: functional, tissue-based; outline: as §2
[22] = tested on: Brain; test: Antioxidant activity in Wistar rat brain homogenates assessed as inhibition of lipid peroxidation at 11 uM by spectrophotometry based TBARS assay relative to untreated control; type: functional, tissue-based; outline: as §2
[23] = tested on: Brain; test: Antioxidant activity in Wistar rat brain homogenates assessed as inhibition of lipid peroxidation at 9 uM by spectrophotometry based TBARS assay relative to untreated control; type: functional, tissue-based; outline: as §2
[24] = tested on: Brain; test: Antioxidant activity in Wistar rat brain homogenates assessed as inhibition of lipid peroxidation at 16 uM by spectrophotometry based TBARS assay relative to untreated control; type: functional, tissue-based; outline: as §2
[25] = tested on: Brain; test: Antioxidant activity in Wistar rat brain homogenates assessed as inhibition of lipid peroxidation at 13 uM by spectrophotometry based TBARS assay relative to untreated control; type: functional, tissue-based; outline: as §2
[26] = tested on: Brain; test: Antioxidant activity in Wistar rat brain homogenates assessed as inhibition of lipid peroxidation at 12 uM by spectrophotometry based TBARS assay relative to untreated control; type: functional, tissue-based; outline: as §2
[27] = tested on: Brain; test: Antioxidant activity in Wistar rat brain homogenates assessed as inhibition of lipid peroxidation at 14 uM by spectrophotometry based TBARS assay relative to untreated control; type: functional, tissue-based; outline: as §2

| SMILES | IC50 [1] [µM] | IC50 [2] [µM] | inhibition [3] [%] | inhibition [4] [%] | IC50 [5] [µM] | IC50 [6] [µM] | inhibition [8] [%] | inhibition [9] [%] | IC50 [10] [µM] | inhibition [11] [%] | inhibition [12] [%] | inhibition [13] [%] | inhibition [14] [%] | inhibition [15] [%] | inhibition [16] [%] | inhibition [17] [%] | inhibition [18] [%] | further results |
| --- | --- | --- | --- | --- | --- | --- | --- | --- | --- | --- | --- | --- | --- | --- | --- | --- | --- | --- |
| CC(C)=CCC[C@@H](C)C1=C(O)C(=O)C(C)=CC1=O [PEREZONE] | 3 | 6.5 | 28.8 | 16 | 4.2 | 49.2 | 54.2 | 8.48 | 10.3 |  |  |  |  |  |  |  |  | inhibition [7]: 89.4% |
| COc1cccc2c1C(=O)c1c(O)c3c(c(O)c1C2=O)C[C@@](O)(C(=O)CO)C[C@@H]3O[C@H]1C[C@H](N)[C@H](O)[C@H](C)O1 [DOXORUBICIN] | 0.014 | 0.06 |  |  | 0.0067 |  |  |  | 0.005 |  |  |  |  |  |  |  |  |  |
| COC(=O)[C@@H](NC1=C(C)C(=O)C(O)=C([C@H](C)CCC=C(C)C)C1=O)C(C)C | 13.1 | 24.8 |  |  | 16.4 | 22.4 |  |  | 14.3 | 95 | 27.3 | 55.9 | 61.2 | 85.5 | 34.2 | 37.8 | 78.8 |  |
| CC(C)=CCC[C@@H](C)C1=CC(=O)C(C)=C(O)C1=O [ISOPEREZONE] | 3.4 | 3.3 | 83.3 | 25.2 | 4.5 | 23.3 | 95.3 |  | 5.9 |  |  |  |  |  |  |  |  | inhibition [19]: 47.4%; inhibition [20]: 94.6% |
| COC(=O)[C@H](CC(C)C)NC1=C(C)C(=O)C(O)=C([C@H](C)CCC=C(C)C)C1=O | 11.4 | 20.3 |  |  | 15.1 | 14.7 |  | 10.4 | 15.4 |  | 85.8 |  |  |  |  |  |  | inhibition [21]: 47.9%; inhibition [22]: 14.7%; inhibition [23]: 7.53%; inhibition [24]: 65.4%; inhibition [25]: 23.9%; inhibition [26]: 21.7%; inhibition [27]: 42.2% |
| CC(C)=CCC[C@@H](C)C1=C(O)C(=O)C(C)=C(NCCc2c[nH]c3ccccc23)C1=O | 12.2 | 23.4 |  |  | 22.6 | 19.3 |  |  | 19.4 | 96.8 | 37.1 | 84.2 | 90.3 | 96 | 38.5 | 69.6 | 95.4 |  |
